ChEMBL document CHEMBL4033786, “Discovery of Novel 1-Cyclopentenyl-3-phenylureas as Selective, Brain Penetrant, and Orally Bioavailable CXCR2 Antagonists” (J Med Chem, 2018)
Converted amounts (≈) assume the structure as drawn. The source made the active and inactive calls. No cut-off for these calls is given here.

Columns and labels:
[1] = molecular target: T1, C-X-C chemokine receptor type 2 (Homo sapiens, UniProt P25025); assay: Antagonist activity at CXCR2 in human whole blood assessed as inhibition of GROalpha-stimulated CD11b upregulation preincubated for 15 mins followed by GROalpha stimulation measured after 15 mins by FITC-staining based FACS analysis
T1 sequence (P25025 whole entry): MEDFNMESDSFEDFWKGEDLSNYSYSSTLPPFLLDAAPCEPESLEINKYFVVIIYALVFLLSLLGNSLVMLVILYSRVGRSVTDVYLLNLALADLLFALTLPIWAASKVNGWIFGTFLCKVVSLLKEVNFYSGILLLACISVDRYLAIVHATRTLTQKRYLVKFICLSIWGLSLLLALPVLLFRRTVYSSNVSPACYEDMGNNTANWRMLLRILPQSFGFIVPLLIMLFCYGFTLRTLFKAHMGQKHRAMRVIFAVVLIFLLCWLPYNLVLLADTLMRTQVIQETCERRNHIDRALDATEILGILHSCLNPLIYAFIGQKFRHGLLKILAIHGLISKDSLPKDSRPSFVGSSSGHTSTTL

[2] = Solubility of compound in fasted state simulated intestinal fluid measured after 4 hrs; assay type: physicochemical
Procedure, shortened: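 Solubility in FaSSIF, read after 4 h incubation.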

[3] = Passive permeability in MDCK2-MDR1 cells transduced with BacMam2-BCRP at 3 uM after 90 mins by Transwell assay; assay type: ADME, cell-based, Canis lupus familiaris, MDCK-MDR1; settings: dog; read-out: permeability
Procedure, shortened: (§1)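 MDCKII-MDR1 cells transduced with BacMam2-BCRP and grown in Transwells. Compound at 3 μM, in duplicate, was incubated 90 min A→B (and B→A) with and without GF120918 (5 μM, dual P-gp/BCRP inhibitor). Passive permeability (Pexact, nm/s) was calculated by an equation from earlier work. The permeability ratio is A→B permeability with GF120918 over A→B permeability without it.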

[4] = Ratio of passive permeability in presence of dual P-gp/BCRP inhibitor GF120918 to absence of GF120918 in MDCK2-MDR1 cells transduced with BacMam2-BCRP at 3 uM after 90 mins by Transwell assay; assay type: ADME, cell-based, Canis lupus familiaris; settings: dog, mdck2-mdr1, 1.5 h; procedure, shortened: as §1
[5] = molecular target: T1, C-X-C chemokine receptor type 2; assay: Antagonist activity at TEV protease cleavage site linked GAL4-VP16-fused recombinant human CXCR2 expressed in cells assessed as inhibition of […] human CXCL1-stimulated beta-arrestin recruitment by CCF4-AM-fluorescence based FRET assay; assay type: cell-based; settings: read-out: pIC50 (converted)
Procedure, shortened: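 Stable cell line expressing recombinant human CXCR2 linked to a TEV site and Gal4-VP16. Cells were starved 24 h at 37 °C, 5% CO2, then resuspended at ~200,000 cells/mL. They were given compound in DMSO (concentration-response), stimulated with 80 nM hCXCL1 and incubated overnight at 37 °C. CCF4-AM substrate was then added for 2 h at RT in the dark.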

[6] = Fraction unbound in Han-Wistar SOA rat model blood at 2 mg/kg administered via oral gavage by UPLC/MS/MS analysis; assay type: ADME, organism-based
[7] = Ratio of brain dose normalized AUC (0 to 7 hrs) to […] dose normalized AUC (0 to 7 hrs), Kp of the compound in Han-Wistar SOA rat model at 2 mg/kg administered via oral gavage by UPLC/MS/MS analysis; assay type: ADME, organism-based
Procedure, shortened: (§2)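 Male Han-Wistar rats given a single 2 mg/kg oral gavage as a suspension in DMSO:1% methylcellulose (1:99). Blood was taken by cardiac puncture under isoflurane at 0.25–7 h, diluted 1:3 with water, and brains were homogenized in 3-fold PBS. Samples were extracted by acetonitrile protein precipitation and quantified by UPLC/MS/MS. Kp = brain DNAUC0-7h/blood DNAUC0-7h; Kp,uu = Kp×Fu,br/Fu,bl.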

[8] = tested on: Brain; assay: Dose normalized AUC (0 to 7 hrs) in Han-Wistar SOA rat model brain at 2 mg/kg administered via oral gavage by UPLC/MS/MS analysis; assay type: ADME, organism-based; settings: in vivo
Procedure, shortened: (§3)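 Male Han-Wistar rats were given 2 mg/kg by oral gavage as a suspension in DMSO:1% methylcellulose (1:99). Blood (cardiac puncture, EDTA-K2, under isoflurane) and brains were collected at 0.25–7 h. Brain was homogenised in 3-fold PBS, samples were protein-precipitated and quantified by UPLC/MS/MS.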

[9] = Fraction unbound in Han-Wistar SOA rat model brain at 2 mg/kg administered via oral gavage by UPLC/MS/MS analysis; assay type: ADME, organism-based
[10] = tested on: Blood; assay: Dose normalized AUC (0 to 7 hrs) in Han-Wistar SOA rat model blood at 2 mg/kg administered via oral gavage by UPLC/MS/MS analysis; assay type: ADME, organism-based; settings: in vivo; procedure, shortened: as §3
[11] = Unbound brain-to-blood concentration ratio in Han-Wistar SOA rat model at 2 mg/kg administered via oral gavage by UPLC/MS/MS analysis; assay type: ADME, organism-based; settings: read-out: K(p,uu,brain); procedure, shortened: as §2
[12] = Efflux ratio of passive permeability in MDCK2-MDR1 cells transduced with BacMam2-BCRP at 3 uM after 90 mins by Transwell assay; assay type: ADME, cell-based, Canis lupus familiaris, MDCK-MDR1; settings: dog
Procedure, shortened: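 MDCKII-MDR1 cells transduced with BacMam2-BCRP in Transwells. Compound at 3 μM was measured in duplicate, A→B and B→A, after 90 min, with and without 5 μM GF120918. ER = B→A/A→B permeability without inhibitor. System qualified with amprenavir and dantrolene ERs.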

[13] = molecular target: C-X-C chemokine receptor type 2 (Mus musculus, UniProt P35343); assay: Antagonist activity at CXCR2 in C57 mouse whole blood assessed as inhibition of GROalpha-stimulated CD11b upregulation preincubated for 2 hr followed by GROalpha stimulation measured after 10 mins by FITC-staining based FACS analysis
C-X-C chemokine receptor type 2 (Mus musculus, UniProt P35343), sequence (P35343 whole entry): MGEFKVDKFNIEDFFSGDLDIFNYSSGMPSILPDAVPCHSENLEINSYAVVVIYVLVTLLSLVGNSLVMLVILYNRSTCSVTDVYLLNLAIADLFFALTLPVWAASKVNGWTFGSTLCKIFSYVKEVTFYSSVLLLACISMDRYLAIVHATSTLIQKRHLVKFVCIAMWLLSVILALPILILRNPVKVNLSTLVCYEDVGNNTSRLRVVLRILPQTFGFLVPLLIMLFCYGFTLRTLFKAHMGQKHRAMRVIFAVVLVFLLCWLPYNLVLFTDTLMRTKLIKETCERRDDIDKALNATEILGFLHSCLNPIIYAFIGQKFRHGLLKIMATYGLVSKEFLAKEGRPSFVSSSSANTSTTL

[14] = molecular target: C-X-C chemokine receptor type 2 (Mus musculus) (UniProt P35343); assay: Antagonist activity at CXCR2 in C57 mouse whole blood assessed as inhibition of GROalpha-stimulated CD11b upregulation at 10 uM preincubated for 2 hr followed by GROalpha stimulation measured after 10 mins by FITC-staining based FACS analysis
C-X-C chemokine receptor type 2 (Mus musculus), sequence (P35343 whole entry): as above

[15] = Tmax in Wistar rat at 2.38 mg/kg, po measured up to 4 hrs post dose; assay type: ADME, organism-based; settings: in vivo
[16] = Cmax in Wistar rat at 2.38 mg/kg, po measured up to 4 hrs post dose; assay type: ADME, organism-based; design: dose 2.38 mg/kg, route oral; settings: in vivo
[17] = Volume of distribution at steady state in Wistar rat at 1.01 mg/kg, iv measured up to 4 hrs post dose; assay type: ADME, organism-based; settings: in vivo, read-out: Vdss
[18] = tested on: Rattus norvegicus; assay: Dose normalized AUC (0 to infinity) in Wistar rat at 1.01 mg/kg, iv measured up to 4 hrs post dose; assay type: ADME, organism-based; settings: in vivo
[19] = Oral bioavailability in Wistar rat at 2.38 mg/kg measured up to 4 hrs after dose; assay type: ADME, organism-based; settings: in vivo
[20] = tested on: Rattus norvegicus; assay: Dose normalized AUC (0 to infinity) in Wistar rat at 2.38 mg/kg, po measured up to 4 hrs post dose; assay type: ADME, organism-based; settings: in vivo
[21] = Elimination half life in Wistar rat at 1.01 mg/kg, iv measured up to 4 hrs post dose; assay type: ADME, organism-based; settings: in vivo, read-out: beta t1/2 (converted)
[22] = Clearance in Wistar rat blood at 1.01 mg/kg, iv measured up to 4 hrs post dose; assay type: ADME, organism-based

Compound | IC50 [1] | solubility at 4 h [2] | Papp at 1.5 h, 3 µM [3] | Ratio [4] | IC50 [5] | fraction unbound [6] | Kp [7] | AUC/dose [8] | fraction unbound [9] | AUC/dose [10] | Kp uu [11] | further results
CC1=CCC[C@H]1NC(=O)Nc1ccc(Cl)c(S(=O)(=O)C(C)(F)F)c1O | 631 nM | 50.8 µg/mL (≈ 129 µM) | 34.8 ×10⁻⁶ cm/s | 2.4 | – | 0.0065 | 0.06 | 243 ng·h/g/mg/kg | 0.051 | 4331 ng·h/mL/mg/kg | – | –
CC1=CCC[C@H]1NC(=O)Nc1ccc(Cl)c(S(=O)(=O)C(C)(C)C(F)(F)F)c1O | – | 3.4 µg/mL (≈ 7.71 µM) | 33.9 ×10⁻⁶ cm/s | 1.6 | 0.501 nM | 0.007 | 0.2 | 107 ng·h/g/mg/kg | 0.021 | 535 ng·h/mL/mg/kg | 0.59 | –
CC1=CCC[C@H]1NC(=O)Nc1ccc(Cl)c(S(=O)(=O)C(C)(C)[C@@H]2CCOC2)c1O | – | 24.6 µg/mL (≈ 55.5 µM) | 12.7 ×10⁻⁶ cm/s | 4.5 | 1.26 nM | – | – | – | – | – | – | –
CC1=CCC[C@H]1NC(=O)Nc1ccc(Cl)c(S(=O)(=O)C(C)(C)[C@H]2CCOC2)c1O | 316 nM | 25.2 µg/mL (≈ 56.9 µM) | 33.1 ×10⁻⁶ cm/s | – | 1.58 nM | 0.016 | 0.21 | 13.4 ng·h/g/mg/kg | 0.033 | 63.8 ng·h/mL/mg/kg | 0.42 | efflux ratio at 1.5 h, 3 µM [12]: 2.2
CC1=CCC[C@H]1NC(=O)Nc1ccc(C#N)c(S(=O)(=O)C(C)(C)CC(F)(F)F)c1O | 1000 nM | 408 µg/mL (≈ 916 µM) | 3 ×10⁻⁶ cm/s | 4.3 | 0.158 nM | – | – | – | – | – | – | –
CC[C@@H](Nc1c(Nc2cccc(C(=O)N(C)C)c2O)c(=O)c1=O)c1ccc(C)o1 [NAVARIXIN ANHYDROUS] | – | – | – | – | – | – | – | – | – | – | – | IC50 [13]: 8.1 nM; inhibition [14]: Active

The next lines start with results.

IC50 [1] | solubility at 4 h [2] | Papp at 1.5 h, 3 µM [3] | Ratio [4] | IC50 [5] | fraction unbound [6] | Kp [7] | AUC/dose [8] | fraction unbound [9] | AUC/dose [10] | Kp uu [11] | Compound | further results
316 nM | 1.2 µg/mL (≈ 3.1 µM) | 36.4 ×10⁻⁶ cm/s | 1.5 | 1 nM | – | – | – | – | – | – | CC1=CCC[C@H]1NC(=O)Nc1ccc(Cl)c(S(=O)(=O)C(C)(C)C)c1O | –
126 nM | 387 µg/mL (≈ 905 µM) | 20.3 ×10⁻⁶ cm/s | 3.4 | – | 0.05 | 0.06 | 161 ng·h/g/mg/kg | 0.137 | 2580 ng·h/mL/mg/kg | – | CC1=CCC[C@H]1NC(=O)Nc1ccc(Cl)c(S(=O)(=O)[C@H]2C[C@H](N(C)C)C2)c1O | –
158 nM | 20.5 µg/mL (≈ 49.4 µM) | 25.2 ×10⁻⁶ cm/s | 2.4 | – | 0.036 | 0.08 | 60.5 ng·h/g/mg/kg | 0.106 | 788 ng·h/mL/mg/kg | 0.23 | CC1=CCC[C@H]1NC(=O)Nc1ccc(Cl)c(S(=O)(=O)[C@]2(C)CCOC2)c1O | –
158 nM | 686 µg/mL (≈ 1820 µM) | 9 ×10⁻⁶ cm/s | 4 | – | 0.034 | 0.03 | 73 ng·h/g/mg/kg | 0.116 | 2575 ng·h/mL/mg/kg | – | CC1=CCC[C@H]1NC(=O)Nc1ccc(C#N)c(S(=O)(=O)C(C)(C)C)c1O | –
100 nM | 758 µg/mL (≈ 1670 µM) | 20.5 ×10⁻⁶ cm/s | 2.8 | – | 0.0065 | 0.03 | 296 ng·h/g/mg/kg | 0.114 | 11721 ng·h/mL/mg/kg | – | CC1=CCC[C@H]1NC(=O)Nc1ccc(Cl)c(S(=O)(=O)[C@H]2C[C@H](N3CCCC3)C2)c1O | –
100 nM | 3 µg/mL (≈ 7.41 µM) | 65.4 ×10⁻⁶ cm/s | – | 0.631 nM | 0.011 | 0.16 | 97 ng·h/g/mg/kg | 0.034 | 614 ng·h/mL/mg/kg | 0.48 | CC1=CCC[C@H]1NC(=O)Nc1ccc(Cl)c(S(=O)(=O)C(C)(C)CF)c1O | Tmax [15]: 2.5 h; Cmax [16]: 292 ng/mL; Vd [17]: 2.2 L/kg; AUC/dose [18]: 1071 ng·h/mL/mg/kg; bioavailability [19]: 88%; efflux ratio at 1.5 h, 3 µM [12]: 0.87; AUC/dose [20]: 961 ng·h/mL/mg/kg; half-life [21]: 2.5 h; clearance [22]: 15.7 mL/min/kg
